Experimental data as given in ChEMBL document CHEMBL1687825, “Plasma and intracellular (peripheral blood mononuclear cells) pharmacokinetics of once-daily raltegravir (800 milligrams) in HIV-infected patients” (Antimicrob Agents Chemother, 2011).

Legend:
[1] = Cmax in HIV-infected human plasma at 800 mg qd for 10 days administered in fasted condition on day 10 by HPLC with fluorescence detector; assay type: ADME, organism-based; set-up: dose 800 mg
In short: (§1)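 Day-10 fasted serial sampling 0–24 h after oral 800 mg once daily. Plasma from two centrifugations (390 × g, 1,090 × g, 10 min), stored −80°C; liquid-liquid extraction with tert-butyl methyl ether; HPLC C18, phosphate buffer (25 mM, pH 3)-acetonitrile, fluorescence ex 299/em 396 nm, linear 10–5,000 ng/ml. Noncompartmental: AUCτ linear trapezoidal, Cmax/Cτ by inspection, λz from terminal log-linear regression.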

[2] = tested on: Homo sapiens; test: Toxicity in HIV-infected human at 800 mg qd for 10 days administered in fasted condition on day 10; assay type: organism-based; settings: in vivo, 240 h
In short: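 Safety assessed on days 0 and 10 by clinical evaluation and laboratory tests (blood counts, chemistry) during 800 mg once-daily oral dosing added to ongoing antiretroviral therapy.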

[3] = tested on: PBMC; test: Intracellular compound distribution in ratio in HIV-infected human PBMC at AUCt by LC-MS/MS analysis; assay type: ADME, cell-based
In short: (§2)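 Intracellular distribution ratio: PBMC concentration (LC-MS/MS) divided by plasma concentration (HPLC-fluorescence), computed per patient for AUCτ, Cmax and Cτ from day-10 fasted 0–24 h profiles after 800 mg once daily; reported as median (range).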

[4] = tested on: PBMC; test: Intracellular compound distribution in ratio in HIV-infected human PBMC at Cmax by LC-MS/MS analysis; assay type: ADME, cell-based; in short: as §2
[5] = Drug concentration at the end of dosing interval in HIV-infected human plasma at 800 mg qd for 10 days administered in fasted condition on day 10 by HPLC with fluorescence detector; assay type: ADME, cell-free; settings: read-out: Ctau; in short: as §1
[6] = Drug concentration at the end of dosing interval in HIV-infected human PBMC at 800 mg qd for 10 days administered in fasted condition on day 10 by LC-MS/MS analysis; assay type: ADME, cell-based; settings: read-out: Ctau
In short: (§3)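 EDTA blood kept 4°C, processed within 1 h; PBMCs isolated on Ficoll gradient, washed with 0.9% NaCl, pellet stored −80°C. LC-MS/MS, calibration 0.4–150 ng/ml lysate; cell number by DNA detection. Noncompartmental analysis; AUCτ linear trapezoidal; geometric mean (range).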

[7] = AUCt in HIV-infected human PBMC at 800 mg qd for 10 days administered in fasted condition on day 10 by LC-MS/MS analysis; assay type: ADME, cell-based; in short: as §3
[8] = AUCt in HIV-infected human plasma at 800 mg qd for 10 days administered in fasted condition on day 10 by HPLC with fluorescence detector; assay type: ADME, cell-free; in short: as §1
[9] = Terminal phase half life in HIV-infected human PBMC at 800 mg qd for 10 days administered in fasted condition on day 10 by LC-MS/MS analysis; assay type: ADME, cell-based; settings: read-out: beta t1/2 (converted); in short: as §3
[10] = Terminal phase half life in HIV-infected human plasma at 800 mg qd for 10 days administered in fasted condition on day 10 by HPLC with fluorescence detector; assay type: ADME, cell-free; settings: read-out: beta t1/2 (converted); in short: as §1
[11] = Cmax in HIV-infected human PBMC at 800 mg qd for 10 days administered in fasted condition on day 10 by LC-MS/MS analysis; assay type: ADME, organism-based; set-up: dose 800 mg; in short: as §3
[12] = tested on: PBMC; test: Intracellular compound distribution in ratio in HIV-infected human PBMC at Ctau by LC-MS/MS analysis; assay type: ADME, cell-based; in short: as §2

Cmax [1]: 2640 ng/mL
Ratio [3]: 0.07
Ratio [4]: 0.08
concentration at 240 h [5]: 89 ng/mL
concentration at 240 h [6]: 7 ng/mL
AUC(0-t) at 240 h [7]: 909 ng·h/mL
AUC(0-t) at 240 h [8]: 12200 ng·h/mL
half-life [9]: 11.2 h
half-life [10]: 16 h
Cmax [11]: 199 ng/mL
Ratio [12]: 0.18
Compound: Cc1nnc(C(=O)NC(C)(C)c2nc(C(=O)NCc3ccc(F)cc3)c(O)c(=O)n2C)o1 [RALTEGRAVIR]
Activity [2]: Non-toxic
